An excerpt weighted towards active compounds, which were near 1.7% of everything screened.
STEP inh: STEP (human) phosphatase inhibition | inhibition, % at 20 µM | AID 588621 | recombinant STEP, OMFP fluorogenic substrate, fluorescence | hit rate 0.25% among 360,000 | P54829;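 active = inhibition at 20 µM, scaled per plate between control wells, above about 37%, limit read from the data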;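 also: 0% = DMSO with enzyme and substrate and 100% = substrate only without enzyme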
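Assay system: isolated STEP enzyme / Timing: 20 min at room temperature, dark / Doses: 20 µM, 1% DMSO / Technique: fluorescence intensity, excitation 480 nm, emission 540 nm / Reagent: fluorogenic phosphatase substrate OMFP at 25 µM final / Measure: percent inhibition scaled to no-enzyme and uninhibited-enzyme controls, plate-pattern corrected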
Scp1 inh: Scp-1 (human) phosphatase inhibition; Q9GZU7; Recombinant Scp1, phosphopeptide, malachite green phosphate absorbance; inhibition, % at 20 µM; hit rate 0.88% among 340,000;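 active = inhibition above about 50% at 20 µM, limit read from the data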;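 also: plate controls were DMSO wells with enzyme for no effect and wells lacking enzyme for full effect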
Target sequence (Q9GZU7 76-261 limits assumed): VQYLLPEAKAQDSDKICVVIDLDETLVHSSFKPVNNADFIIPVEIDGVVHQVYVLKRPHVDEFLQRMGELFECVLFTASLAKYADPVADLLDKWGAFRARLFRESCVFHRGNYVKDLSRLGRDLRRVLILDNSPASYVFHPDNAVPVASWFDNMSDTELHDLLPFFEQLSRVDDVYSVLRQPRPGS
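System: SCP-1 catalytic domain; Reagent: Phospho 17-mer peptide substrate; Doses: one concentration, 20 µM, with 1.0% DMSO; Incubation: 45 min room-temperature reaction, 5 min colour, 30 min stabiliser; Signal: Phosphate-binding colour reagent, absorbance read at 630 nm.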
SUMO1-SIM PPI: alters human SUMO1 binding to SIM partners; P63165; SUMO1 binding to a labelled peptide, TR-FRET, 1 h; inhibition, % at 20 µM; hit rate 0.33% among 360,000; AID 602429; in the data active = inhibition above about 37%
Target sequence (P63165 whole entry, looked up): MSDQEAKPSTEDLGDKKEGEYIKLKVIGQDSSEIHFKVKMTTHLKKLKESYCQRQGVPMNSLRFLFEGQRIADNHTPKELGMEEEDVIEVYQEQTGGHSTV
DNMT1 inh: DNMT1 (human) enzyme inhibition. DNMT1 molecular beacon, Hinp1I cleavage, fluorescence. inhibition (reported as % activation of signal), % at 10 µM. hit rate 0.83% among 360,000. AID 588458; in the data active = inhibition above about 50%
LMPTP inh: blocks human LMPTP phosphatase; recombinant LMPTP-A, OMFP fluorogenic substrate, fluorescence intensity; hit rate 0.22% among 360,000; inhibition, % at 20 µM;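 active = compounds that cut the enzyme signal by at least half of the control window in the single-dose screen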;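 also: plate controls were DMSO wells with enzyme plus substrate for no effect and substrate without enzyme for full effect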
Target sequence (P24666 whole entry, looked up): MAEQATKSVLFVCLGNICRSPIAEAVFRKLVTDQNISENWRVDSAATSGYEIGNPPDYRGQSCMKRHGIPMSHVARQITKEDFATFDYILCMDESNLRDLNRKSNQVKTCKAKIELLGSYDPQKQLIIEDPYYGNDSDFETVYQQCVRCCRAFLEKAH
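Test system – LMPTP-A enzyme · Amount – LMPTP-A at 0.625 nM final in the reaction · Buffer or medium – Bis-Tris pH 6.0, DTT, detergent · Reagent – OMFP 400 µM · Doses – single 20 µM dose · Schedule – reaction 50 min, room temperature, dark · Detection – fluorescence intensity of OMFP turnover product · Evaluation – percent inhibition versus substrate-only and uninhibited controls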
Scp1 confirm: confirmation of human Scp-1 phosphatase inhibitors | AID 540281 | shares compounds with Scp1 inh | inhibition, % at 20 µM | hit rate 61% among 2,500 | recombinant SCP-1 catalytic domain, phosphate release, malachite green absorbance;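 also: plate controls were DMSO with enzyme for no effect and buffer wells lacking enzyme for full effect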
Scp-1 MG ctr: interferes with malachite green readout, flagging false Scp-1 hits; shares compounds with Scp1 inh; Colorimetric interference counterscreen, malachite green absorbance 630 nm; apparent inhibition (interference), % at 20 µM; 2,500 tested, under 10 active;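 also: compounds added after enzyme reaction finished so only phosphate colour detection is probed; plate controls were DMSO wells with completed Scp-1 reaction for no effect and substrate wells lacking enzyme for full effect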
Scp-1 Tm shift: binds human Scp-1, shifting its melting temperature | shares compounds with Scp1 inh | Recombinant SCP1, Sypro Orange thermal shift Tm | thermal shift relative to vanadate control, % at 40 µM | hit rate 25% among 1,500 | AID 540329;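 active = substances whose mean melting-temperature shift, as a percentage of the reference inhibitor's shift, reaches about 5.3%, limit read from the data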;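 also: 0% = Tm of DMSO wells and 100% = Tm with sodium orthovanadate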
An asterisk follows results filed as active; · = no result given.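 The calls were made as follows, unless noted: active = inhibition of at least 30% at 20 µM; inactive = the rest.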

SMILES	STEP inh	Scp1 inh	SUMO1-SIM PPI	DNMT1 inh	LMPTP inh	Scp1 confirm	Scp-1 MG ctr	Scp-1 Tm shift
Cc1ccc(S(=O)(=O)N2CCCCC2)cc1NC(=O)c1cc(=O)[nH]c2ccccc12	-1	-4	-4	-4	0	·	·	·
CCOC(=O)C1CCCN(S(=O)(=O)c2cc(C(=O)OC)n(C)c2)C1 (configuration not stated)	-4	-10	6	1	0	·	·	·
COc1ccc(-c2oc3cc(O)c(OC)c(O)c3c(=O)c2OC)cc1O	3	-5	-15	-3	2	·	·	·
Cc1ccc(OCC(=O)N(C)CC(=O)NCc2ccco2)c(Br)c1	5	70*	15	39	2	75*	-6	0
CCOC(=O)c1c(C)[nH]c(C)c1S(=O)(=O)NCC1CCN(Cc2ccccc2OC)CC1	-2	-5	-3	2	0	·	·	·
COc1ccc2oc(C(=O)OCC(=O)NC(=O)c3ccccc3)c(C)c2c1	0	-2	-2	-1	0	·	·	·
CN(C)c1ccc(N2C(=NC(=O)C3CCCO3)SC3CS(=O)(=O)CC32)cc1 (configuration not stated)	1	-3	-3	-3	1	·	·	·
O=[N+]([O-])c1ccc(O)c(Nc2ncnc3ccc(Br)cc23)c1	25	75*	-5	0	26	42*	-18	14*
O=C(CSc1nc2ccccc2c(=O)n1-c1ccccc1)NC(=O)CN1CCCC1=O	20	58*	7	31	4	39*	-10	-14
O=C(NCc1ccc(F)cc1)C1CC(=O)N(CCc2ccccc2)C1 (configuration not stated)	4	-10	-1	2	0	-7	-11	·
O=C(CSc1ccc(-c2ccc(-n3cccn3)cc2)nn1)Nc1ccccc1F	3	1	4	8	-1	·	·	·
CN(C)c1ccc(CNC(=O)CCS(=O)(=O)c2ccc3c(c2)n(C)c(=O)c(=O)n3C)cc1	2	64*	23	30	-1	25	-12	·
O=C(CSc1nnc(NC2CCCCC2)s1)Nc1ccc2c(c1)C(=O)c1ccccc1C2=O	1	9	-12	-2	4	·	·	·
C=C1CN(Cc2ccccc2)S(=O)(=O)c2ccccc21	-1	95*	2	12	3	68*	-18	0
CC[N+]1(CC)CC2CCC(C)(C1)C2(C)C (configuration not stated)	-4	53*	3	0	-1	88*	-18	-6
CC1C=CC=CC=CC=CC=CC=CC=CC(OC2OC(C)C(O)C(N)C2O)CC2OC(O)(CC(O)CC(O)C(O)CCC(O)CC(O)CC(=O)OC(C)C(C)C1O)CC(O)C2C(=O)O (configuration not stated)	2	89*	24	94*	2	65*	-14	-9
O=c1c(O)c(-c2ccc(O)cc2)oc2cc(O)cc(O)c12	-7	53*	-23	3	1	54*	-4	9.2*
CCn1c2ccccc2c2nnc(SCC(=O)c3c(N)n(C)c(=O)n(C)c3=O)nc21	12	63*	6	-17	-1	-3	-10	·
Cn1nc2c(c1C(=O)N1CCCC(C(=O)c3cc(F)ccc3F)C1)CCCC2 (configuration not stated)	-2	-2	2	5	-2	·	·	·
CCSc1nnc(NC(=O)C2CC=CCC2C(=O)O)s1 (configuration not stated)	12	87*	5	27	0	53*	-8	-5
Cc1ccc(N(C)S(=O)(=O)c2nnc(NC(=O)c3ccco3)s2)cc1	-1	-2	0	5	-1	·	·	·
O=C1CCCN1C1CCN(Cc2ccccc2)S(=O)(=O)N1 (configuration not stated)	·	·	-4	·	0	·	·	·
CCCC(=O)Nc1ccc2nc(SCC(=O)Nc3ccc(N4CCOCC4)c(Cl)c3)sc2c1	0	15	-4	-8	2	·	·	·
N#CCC(=O)N/N=C/c1ccc(Sc2nc3ccccc3s2)o1	0	99*	-15	8	1	81*	-11	8.1*
CN(CC(=O)Oc1ccc(-c2nnco2)cc1)S(=O)(=O)c1ccc(F)cc1	-4	-6	4	3	-1	·	·	·
SMILES	STEP inh	Scp1 inh	SUMO1-SIM PPI	DNMT1 inh	LMPTP inh	Scp1 confirm	Scp-1 MG ctr	Scp-1 Tm shift
Cc1ccccc1Oc1ncnc2oc(-c3ccccc3)cc12	2	-6	-1	-1	1	·	·	·
COCCNC(=O)C1c2ccccc2C(=O)N(CCOC)C1c1ccc(F)cc1 (configuration not stated)	-1	52*	4	-2	4	4	-2	·
O=C(COc1ccc(Cl)cc1Cl)NCc1ccco1	-3	4	-2	-2	-2	·	·	·
CCOC(=O)c1c(-c2ccco2)csc1NC(=O)COC(=O)c1cnccn1	2	60*	10	13	4	29	-24	·
C[C@@H]1CCCCO[C@@H](CN(C)C(=O)Cc2ccccc2)[C@@H](C)CN([C@H](C)CO)C(=O)c2cc(NC(=O)C3CCCCC3)ccc2O1	-2	·	5	5	-1	·	·	·
CN=C1N(C)C[C@@H]2[C@@H]3C(=O)N(Cc4ccccc4)C(=O)[C@@H]3[C@](Cc3ccccc3)(C(=O)OC)N12	2	14	-1	6	-2	·	·	·
COC(=O)C=C1CCC2C3CC(F)C4(O)CC(=O)CCC4(C)C3C(=O)CC12C (configuration not stated)	2	-2	3	9	-2	·	·	·
O=C(COc1cccc2ccccc12)N/N=C/c1ccco1	1	-2	-17	1	-2	·	·	·
NC(=O)COc1ccc(/C=C2\C(=O)ON=C2c2ccccc2)cc1	1	0	4	8	0	·	·	·
COCc1c(C(=O)N2CCN(Cc3c(F)cccc3Cl)CC2)oc2ccccc12	2	53*	3	0	2	-8	-10	·
Fc1ccccc1Sc1ccccc1CNC1=NCCN1	-3	97*	2	0	-1	84*	-15	-14
C[C@@H]1NC(=O)c2cc([N+](=O)[O-])cc(I)c2OCC[C@@H](C(=O)NC(CC(=O)O)C(N)=O)NC(=O)[C@H](CCC(=O)O)NC1=O (some centres not stated)	·	50*	·	·	·	53*	-13	-4
COc1ccc(/C=N/N=C2/NC(=O)C(CC(=O)O)S2)cc1OCc1ccccc1Cl (configuration not stated)	1	81*	7	3	-1	72*	-4	-5

Bioassay records from PubChem.
